This is a sample that favours compounds with a hit; in the whole collection about 2.6% have one here.
PAD4 FP inh = human PAD4 inhibitors, primary screen, biochemical, fluorescence polarization, 1536-well format. Protein-arginine deiminase type-4 (Homo sapiens), Q9UM07. recombinant PAD4, RCA probe fluorescence polarization. inhibition, % at 6.36 µM. 330,000 tested, 0.41% active. AID 485272, 2010;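 active = percent inhibition above a cutoff equal to the mean of all tested compounds plus 3 SD, cut at about 15% in these data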;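 also: 0% = PAD4 with RCA probe and DMSO and 100% = probe without PAD4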
TDP2 inh = human TDP2 enzyme inhibitors, primary screen, biochemical, epi absorbance, recombinant enzyme. 370,000 tested, 0.34% active. AID 720702, 2013. inhibition, % at 12.8 µM. T5PNP hydrolysis, p-nitrophenol absorbance 415 nm. Tyrosyl-DNA phosphodiesterase 2 (Homo sapiens), O95551;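 active = inhibition above the mean of all tested compounds plus 3 SD, set per campaign, cut at about 25% in these data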;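 also: 0% = DMSO with enzyme and 100% = buffer with substrate but no TDP2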
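Test system: Human TDP2 enzyme | Reagent: 5 mM T5PNP | Compound dosing: 12.8 µM single point, 1% DMSO | Incubation: Enzyme reaction with compound for 2 h at 37 °C | Technique: p-Nitrophenol epi absorbance | Read-out: % inhibition relative to enzyme-containing and enzyme-free wells | Benchmarks: High control without enzyme, low control DMSO plus TDP2 | Replicates: Singlicate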
Apaf1 inhib = inhibitors of human Apaf-1 apoptosome, primary screen, biochemical, DEVD-Rh110 fluorescence, uHTS | inhibition, % at 20 µM | 330,000 tested, 0.71% active | AID 489030, 2010 | reconstituted apoptosome caspase-3 activity | Apoptotic protease-activating factor 1 (Homo sapiens), O14727; active = inhibition of at least 40% at 20 µM;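 also: plate controls were DMSO wells for no effect and DEVD-CHO caspase inhibitor wells for full effect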
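Material: cell-free apoptosome with Apaf-1, procaspase-3 and caspase-9; Buffer or medium: Hepes pH 7.5 with detergent and BSA; Reagent: cytochrome c trigger plus (Z-DEVD)2-Rh110 caspase-3 substrate; Times: compound with Apaf-1, dATP, procaspase-3 30 min, then 50 min reaction, room temperature; Technique: Rh110 fluorescence intensity.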
PRMT1 inh = PRMT1 methyltransferase inhibitors, primary screen, biochemical, fluorescence polarization | recombinant PRMT1, activity-based probe fluorescence polarization | 370,000 tested, 1.3% active | inhibition, % at 2.79 µM;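 active = inhibition above about 21% made by adding two undisclosed values, limit read from the data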
Target sequence (Q99873 whole entry, looked up): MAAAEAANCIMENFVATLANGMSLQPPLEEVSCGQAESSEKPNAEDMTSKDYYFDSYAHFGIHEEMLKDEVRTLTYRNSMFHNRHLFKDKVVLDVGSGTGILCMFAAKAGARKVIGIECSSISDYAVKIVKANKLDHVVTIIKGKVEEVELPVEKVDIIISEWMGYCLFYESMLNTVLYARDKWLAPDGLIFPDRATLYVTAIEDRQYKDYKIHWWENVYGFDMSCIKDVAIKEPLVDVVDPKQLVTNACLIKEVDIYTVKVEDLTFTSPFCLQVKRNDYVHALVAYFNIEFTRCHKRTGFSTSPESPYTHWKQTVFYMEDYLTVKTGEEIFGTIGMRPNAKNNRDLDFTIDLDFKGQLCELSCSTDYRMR
GSTO1 inh = inhibitors of recombinant GSTO1, primary screen, counter-screen for RBBP9 inhibitor project, biochemical, fluorescence polarization; Glutathione S-transferase omega-1 (Homo sapiens), P78417; activity-based probe fluorescence polarization; AID 1974, 2009; inhibition, % at 5.96 µM; 300,000 tested, 1.1% active;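 active = inhibition above the campaign mean inhibition plus 3 SD, cut at about 35% in these data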;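 also: 0% = GSTO1-1 with DMSO and 100% = wells lacking GSTO1-1 enzyme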
Target sequence (P78417 whole entry, looked up): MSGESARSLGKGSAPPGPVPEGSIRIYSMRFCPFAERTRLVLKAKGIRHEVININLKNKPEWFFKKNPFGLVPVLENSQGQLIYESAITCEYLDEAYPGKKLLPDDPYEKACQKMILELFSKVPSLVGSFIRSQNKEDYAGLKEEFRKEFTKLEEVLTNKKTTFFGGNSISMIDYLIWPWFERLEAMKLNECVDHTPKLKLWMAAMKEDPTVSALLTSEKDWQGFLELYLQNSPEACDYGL
An asterisk follows results filed as active; / = not tested or not shown; ! = repeats disagree.

SMILES	PAD4 FP inh	TDP2 inh	Apaf1 inhib	PRMT1 inh	GSTO1 inh
S=P(c1ccccc1)(c1ccccc1)c1cnc2ccccn12	/	-5	/	-1	/
Oc1ccc(/C=N/NP(=S)(c2ccccc2)c2ccccc2)c(O)c1O	1	1	18	12	37*
CCOc1ccc(-n2c(O)c(N=Nc3c(C)n(C)n(-c4ccccc4)c3=O)c(=O)[nH]c2=O)cc1	-1	3	0	2	21
CN(C)[C@@H]1C(=O)C(C(N)=O)=C(O)[C@@]2(O)C(=O)C3=C(O)c4c(O)ccc(Cl)c4[C@@](C)(O)[C@H]3C[C@@H]12	-4	-5	/	24*	45*
O=C1C=Cc2ccccc2C1=O	-2	/	62*	/	29
O=S1c2ccccc2-c2ccccc21	/	4	/	-1	/
CCOC(=O)c1c(NC(NC(=O)CF)C(Cl)(Cl)Cl)sc2c1CCCC2 (stereo not drawn)	1	-3	13	5	4
O=C(O)c1cc[c]([Hg][Cl])cc1	22*	/	-5	/	11
O=C(O)c1ccc(-n2c(O)c(/C=C3\C=Nc4ccccc43)c(=O)[nH]c2=O)cc1	0	18	-2	2	-5
CC(C)(C)C(=O)N1Cc2ccccc2-n2nncc2C1	/	-5	/	-1	/
COc1ccc(-n2c(/C=C/c3ccc(O)cc3)nc3ccccc3c2=O)cc1	2	4	0	2	-14
O=C1NC(=O)N(c2ccccc2F)C(=O)/C1=C/c1ccc(Sc2nc3ccccc3[nH]2)o1	-15	10	/	25*	-135
Cc1ccc(OCCOc2cccc(C=C3C(=O)NC(=O)NC3=O)c2)cc1	-6	-2	11	22*	9
O=C(NCCN1CCC2(CC1)C(=O)NCN2c1ccccc1)c1ccc(Cl)c(Cl)c1	/	2	/	-3	/
N=c1c2c(-c3ccccc3)c(-c3ccccc3)n(Cc3ccccc3)c2ncn1C1CCC(O)CC1 (stereo not drawn)	/	-10	/	-5	/
Clc1cccc(N2Cc3ccccc3-n3nncc3C2)c1	/	5	/	-1	/
CC(C)C[C@H]1C(=O)N2CCCC2[C@]2(O)O[C@](NC(=O)[C@@H]3C=C4c5cccc6[nH]cc(c56)CC4N(C)C3)(C(C)C)C(=O)N12 (stereo partly drawn)	18*	/	87*	/	48*
CC1(C)C(=O)CC[C@@]2(C)C1=CCC1C2CC[C@]2(C)C(=O)CCC12 (stereo partly drawn)	-3	-10	8	-5	/
O=C1NC(=S)N(c2ccccc2)C(=O)C1C(c1ccncc1)C1C(=O)NC(=S)N(c2ccccc2)C1=O (stereo not drawn)	-6	-9	4	28*	9
CCCCCCn1c(N)c(C(=O)NCCN2CCOCC2)c2nc3ccccc3nc21	-2	-17	52*	2	5
CCc1ccccc1NC(=O)CSc1nnc([C@@H](N)Cc2c[nH]c3ccccc23)o1	1	8	13	24*	1
O=C1C(Cl)=CC(=Nc2ccc(O)cc2)C=C1Cl	1	4	3	22*	/
COc1cc(C=C2C(=O)NC(=O)NC2=O)ccc1OCc1ccc([N+](=O)[O-])cc1	/	5	/	14	/
Nc1c(C(=O)NCc2ccco2)c2nc3ccccc3nc2n1CCN1CCOCC1	1	-3	44*	15	-8
COc1ccccc1N1C(=O)NC(=O)/C(=C/c2ccc([N+](=O)[O-])s2)C1=O	-6	18	12	27*	42*
SMILES	PAD4 FP inh	TDP2 inh	Apaf1 inhib	PRMT1 inh	GSTO1 inh
CN1C(=O)C(=Cc2ccccc2OCc2ccc(C(=O)O)cc2)C(=O)N(C)C1=O	1	2	-6	18	-3
Cc1cc(C(=O)Nc2ccccc2)nn1C(C)(C)C	3	2	-1	3	7
C=C(C)[C@@H]1C2C(=O)O[C@H]1[C@H]1OC(=O)[C@@]34OC3C[C@]2(O)[C@@]14C (stereo partly drawn)	3	-5	-8	-1	2
C=CCOc1ccc(CC2C(=O)N(C)C(=O)N(C)C2=O)cc1	-1	3	22	3	-5
O=C(O)COc1cc(Cl)c(Cl)cc1Cl	/	8	/	-2	/
Cn1c(O)c(/C=C2\N=c3ccccc3=C2CCNC(=S)NC2CC2)c(=O)n(C)c1=O	-2	14	19	17	10
NC(Cc1cc(O)c(O)cc1O)C(=O)O (stereo not drawn)	-20	/	84*	/	72*
CN(C)[C@@H]1C(=O)C(C(N)=O)=C(O)[C@@]2(O)C(=O)C3=C(O)c4c(O)cccc4[C@@](C)(O)C3C[C@@H]12 (stereo partly drawn)	-2	6	-12	19	72*
CN1C(=O)/C(=C/c2cccn2-c2ccc3ccccc3c2)C(=O)NC1=S	-10	7	5	44*	55*
O=C1NC(=O)C(=Cc2ccc(Oc3ccc([N+](=O)[O-])cc3)cc2)C(=O)N1	-9	/	43*	/	49*
NCCc1cc(O)c(O)cc1O	/	8	/	43*!	/
COC(=O)C1=C(c2ccc(Cl)c(C(F)(F)F)c2)C[C@@H]2CC[C@H]1N2C(=O)N1CCC(C)CC1	-3	/	32	/	/
CCCOc1ccc(C(=O)NC(=S)N2C[C@H]3C[C@H](C2)c2cccc(=O)n2C3)cc1	-2	-8	8	25*	-16
CN1C(=O)C(=Cc2ccccc2OCc2ccccc2Cl)C(=O)N(C)C1=O	0	1	14	23*	19
O=S(=O)(c1ccc(Cl)cc1)N1CC1c1ccccc1 (stereo not drawn)	0	5	0	-2	35*
Cc1cc(=O)[nH]c(SCc2nc3ccccc3c(=O)n2-c2ccccc2C)n1	-6	11	-13	2	2
O=C1NC(=S)NC(=O)C1=Cc1ccc2c(c1)CCN2CCCCl	2	/	24	/	51*
O=C(NCCN1CCC2(CC1)C(=O)NCN2c1ccccc1)c1ccc(OC(F)(F)F)cc1	/	-1	/	9	/
O=C1NC(=O)N(Cc2ccccc2)C(=O)/C1=C/C=C/c1ccco1	-20	9	13	23*	15

Screening results as filed in PubChem.
